According to ChEMBL document CHEMBL5120929, “Inhibitor Screen Identifies Covalent Inhibitors of the Protein Histidine Phosphatase PHPT1” (ACS Med Chem Lett, 2022):
The source made the active and inactive calls. No cut-off for these calls is given here.

How the values were obtained:
[1] = target: T1, 14 kDa phosphohistidine phosphatase (Homo sapiens) (UniProt Q9NRX4); test: Competitive inhibition of PHPT1 (unknown origin) assessed as change in Km and Vmax at below 150 uM using DifMUP as substrate by Michaelis-Menten based analysis
T1 sequence (whole entry): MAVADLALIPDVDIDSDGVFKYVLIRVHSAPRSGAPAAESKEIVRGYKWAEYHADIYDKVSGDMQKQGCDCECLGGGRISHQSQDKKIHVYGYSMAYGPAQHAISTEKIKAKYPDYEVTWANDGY

[2] = target: T2, 14 kDa phosphohistidine phosphatase (Homo sapiens, UniProt Q9NRX4); test: Inhibition of PHPT1 (unknown origin) using DiFMUP as fluorogenic substrate incubated for 30 mins followed by substrate addition and measured every 60 seconds for 30 mins by fluorogenic assay
T2 sequence (Q9NRX4 whole entry): T1 sequence (whole entry)

[3] = target: T1, 14 kDa phosphohistidine phosphatase (Homo sapiens); test: Mixed inhibition of PHPT1 (unknown origin) assessed as change in Km and Vmax at above 150 uM using DifMUP as substrate by Michaelis-Menten based analysis
[4] = target: T1, 14 kDa phosphohistidine phosphatase (Homo sapiens); test: Reversible inhibition of PHPT1 (unknown origin) at 1 mM using DiFMUP as fluorogenic substrate preincubated for 30 mins followed by substrate addition by dialysis method
Method in brief: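 Reversibility was tested by measuring PHPT1 inhibition in the fluorogenic activity assay before and after dialysis.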

[5] = target: T2, 14 kDa phosphohistidine phosphatase; test: Inhibition of PHPT1 (unknown origin) assessed as inhibition constant measured up to 100 uM incubated up to 30 mins using DiFMUP as fluorogenic substrate by fluorogenic assay
Method in brief: (§1)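 Kinetics of time-dependent PHPT1 inactivation in the fluorogenic activity assay. Observed inactivation rate constants (kobs) were plotted against inhibitor concentration to obtain kinact and KI.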

[6] = target: T1, 14 kDa phosphohistidine phosphatase (Homo sapiens); test: Time dependent inhibition of PHPT1 (unknown origin) at 10 uM using DiFMUP as fluorogenic substrate preincubated for 15 to 120 mins followed by substrate addition and measured for 30 mins by fluorogenic assay; details: time 45-150 min, TDE = time-dependent effect
[7] = target: T3, Mediator of RNA polymerase II transcription subunit 25 (Homo sapiens, UniProt Q71SY5); test: Inhibition of Med25 transcriptional activation in human MCF-7 cells by fluorescence polarization assay; type: cell-based; details: mcf7
T3 sequence (Q71SY5 whole entry): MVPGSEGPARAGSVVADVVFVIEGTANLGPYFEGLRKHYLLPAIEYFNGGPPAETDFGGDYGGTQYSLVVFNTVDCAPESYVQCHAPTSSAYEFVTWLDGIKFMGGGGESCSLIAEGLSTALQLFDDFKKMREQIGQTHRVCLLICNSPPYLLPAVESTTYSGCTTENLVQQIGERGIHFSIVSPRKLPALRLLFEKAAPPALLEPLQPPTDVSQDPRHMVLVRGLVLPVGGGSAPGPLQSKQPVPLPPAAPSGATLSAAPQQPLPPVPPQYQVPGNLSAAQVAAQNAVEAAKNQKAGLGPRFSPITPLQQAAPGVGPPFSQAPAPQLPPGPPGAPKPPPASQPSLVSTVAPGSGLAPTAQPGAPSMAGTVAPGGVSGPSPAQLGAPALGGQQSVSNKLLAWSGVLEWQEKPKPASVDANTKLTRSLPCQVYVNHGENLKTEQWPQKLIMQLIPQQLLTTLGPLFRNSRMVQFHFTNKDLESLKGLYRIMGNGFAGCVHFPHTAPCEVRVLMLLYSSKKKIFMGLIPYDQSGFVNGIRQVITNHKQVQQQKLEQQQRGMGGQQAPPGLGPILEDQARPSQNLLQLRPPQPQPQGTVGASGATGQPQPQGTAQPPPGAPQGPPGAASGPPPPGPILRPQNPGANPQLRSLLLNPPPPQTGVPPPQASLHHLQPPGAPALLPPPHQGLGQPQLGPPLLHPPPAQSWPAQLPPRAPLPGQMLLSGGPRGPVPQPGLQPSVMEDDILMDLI

[8] = target: T1, 14 kDa phosphohistidine phosphatase (Homo sapiens); test: Inhibition of PHPT1 (unknown origin) assessed as inactivation constant measured up to 100 uM incubated up to 30 mins using DiFMUP as fluorogenic substrate by fluorogenic assay; method in brief: as §1
[9] = target: T1, 14 kDa phosphohistidine phosphatase (Homo sapiens); test: Time dependent inhibition of PHPT1 (unknown origin) at 20 uM using DiFMUP as fluorogenic substrate preincubated for 15 to 120 mins followed by substrate addition and measured for 30 mins by fluorogenic assay; details: time 45-150 min, TDE = time-dependent effect

CC(=O)Nc1cc([As](=O)(O)O)ccc1O [ACETARSONE]
inhibition [1]: Active | IC50 [2]: 100 µM | inhibition [3]: Active | inhibition [4]: Active

Cc1cc(O)c(C=O)c2c1C(=O)Oc1c(C)c(O)c3c(c1O2)C(O)OC3=O (centres undefined) [NORSTICTIC ACID]
Ki [5]: 90 µM | IC50 [2]: 7.9 µM | inhibition [6]: Tde | IC50 [7]: 2.3 µM | Kinact [8]: 1.7 min⁻¹

O=[N+]([O-])c1cc([As](=O)(O)O)ccc1O [ROXARSONE]
inhibition [1]: Active | IC50 [2]: 80 µM | inhibition [3]: Active

COc1cc(C)c2c(c1C=O)Oc1c(c(C)c(O)c3c1C(O)OC3=O)OC2=O (centres undefined) [STICTIC ACID]
inhibition [9]: Tde | IC50 [2]: 22 µM
